Only some compounds are listed: those with a hit (about 2.3% of all), similar ones and a draw of the others.
CHT inh: inhibits the human high affinity choline transporter | AID 488975 | B-score at 10 µM | CHT-expressing cells, membrane potential dye, choline response; active compounds read low | Q9GZV3 | actives 0.86% (n = 310,000);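 active = B-score over 3 SD under the library average, and starting fluorescence ratio not unusually high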;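 also: choline stimulus applied at its EC90 after an EC20 pre-addition; B-score computed on integrated fluorescence ratio after choline addition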
T cell HTS: modulates CD8 T cell binding to vesicles. 2C CD8+ T cell-vesicle binding, flow cytometry; active compounds read low. response (vesicle binding), % at 7 µM. actives 0.068% (n = 330,000);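 active = response, share of CD8 T cells binding vesicles, and their 90th percentile fluorescence all below set limits, cut at about 80% in these data, passing the limit was not always enough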;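 also: values below 100% mean blocked vesicle binding to the CD8+ T cells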
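Material: 2C TCR transgenic mouse naive CD8+ T cells, MACS-purified. Also added: QL9-charged Drosophila Ld/ICAM-1/B7-1 vesicles. Timing: binding 1.5 h at 37 °C. Measured by: high-throughput flow cytometry with anti-B7-1 and anti-CD8 staining. Read-out: percent CD8+ FL2 mean versus row control. Controls: Unloaded micro-vesicles (low), QL9 vesicles with 0.7% DMSO (high).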
CHT allo act: allosterically activates the human high affinity choline transporter | actives 0.49% (n = 310,000) | CHT-expressing cells, membrane potential dye, choline EC20; active compounds read high; LV-AA mutant CHT in HEK293 cells | Q9GZV3 | B-score at 10 µM | AID 488977;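 active = initial fluorescence not abnormally high and integrated response B-score, plate-corrected, over 3 SD above library mean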
GPR7 antag: antagonists of human GPR7 (neuropeptides B/W receptor 1); GPR7-expressing cells, fluorescence antagonist assay; inhibition, % at 4.4 µM; actives 1.1% (n = 290,000); AID 1861; in the data active = inhibition above about 16%, passing the limit was not always enough;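 also: cells stimulated with the agonist NPW; 0% = agonist with vehicle and 100% = vehicle without agonist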
Pemphigus Ab inh: blocks pemphigus antibody binding to human desmoglein-3; actives 0.48% (n = 310,000); DSG3-coupled beads, scFv-anti-DSG3-GFP binding, flow cytometry; active compounds read low; binding (percent of control), % at 10 µM; P32926;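 active = binding more than 3 SD below its plate's average and above zero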;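 also: hits lower antibody fragment binding to DSG3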
Target sequence (P32926 whole entry, looked up, the tested form may be a part): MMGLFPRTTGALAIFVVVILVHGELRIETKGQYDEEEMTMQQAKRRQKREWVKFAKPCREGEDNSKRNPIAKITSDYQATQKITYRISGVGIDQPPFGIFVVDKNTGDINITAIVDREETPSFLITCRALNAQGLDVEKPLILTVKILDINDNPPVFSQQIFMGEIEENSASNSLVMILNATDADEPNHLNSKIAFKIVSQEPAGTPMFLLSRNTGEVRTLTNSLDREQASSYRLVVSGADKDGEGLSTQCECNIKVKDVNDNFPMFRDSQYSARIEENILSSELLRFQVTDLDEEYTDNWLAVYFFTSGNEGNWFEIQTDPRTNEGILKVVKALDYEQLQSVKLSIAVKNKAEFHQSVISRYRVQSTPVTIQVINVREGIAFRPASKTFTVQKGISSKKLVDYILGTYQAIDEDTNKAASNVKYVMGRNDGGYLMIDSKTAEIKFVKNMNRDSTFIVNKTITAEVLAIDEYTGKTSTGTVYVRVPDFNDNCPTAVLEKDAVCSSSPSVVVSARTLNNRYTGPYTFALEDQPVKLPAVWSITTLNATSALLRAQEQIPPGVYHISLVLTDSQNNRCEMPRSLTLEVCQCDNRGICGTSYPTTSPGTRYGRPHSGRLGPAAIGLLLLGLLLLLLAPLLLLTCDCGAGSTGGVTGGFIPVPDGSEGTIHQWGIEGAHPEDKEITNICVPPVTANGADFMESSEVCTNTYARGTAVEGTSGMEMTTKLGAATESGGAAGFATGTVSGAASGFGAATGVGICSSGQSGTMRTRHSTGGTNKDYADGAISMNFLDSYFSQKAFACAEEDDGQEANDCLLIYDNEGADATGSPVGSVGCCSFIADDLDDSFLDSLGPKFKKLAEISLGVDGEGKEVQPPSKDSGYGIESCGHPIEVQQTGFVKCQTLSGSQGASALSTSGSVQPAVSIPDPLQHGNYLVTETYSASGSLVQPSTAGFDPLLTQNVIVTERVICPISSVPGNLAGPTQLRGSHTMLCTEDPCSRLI
p-CIP stab down: compounds decreasing mouse p/CIP protein stability. actives 0.01% (n = 290,000). F442A p/CIP-EGFP cells, EGFP fluorescence, 16 h. Q05BA5. AID 1984. decrease of EGFP signal, % at 10 µM;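 active = EGFP signal decrease of at least 30% at 10 µM or well 3 SD below plate mean, unless failing retest; inactive = the rest, including hits failing retest or dose response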
* hit, by the source's call; i = inactive; ? = inconclusive; nt = no result given.

SMILES	CHT inh	T cell HTS	CHT allo act	GPR7 antag	Pemphigus Ab inh	p-CIP stab down
O=C(Nc1cc([N+](=O)[O-])ccc1C(=O)NCCN1CCOCC1)c1ccccc1	i	562	i	-11	99	0
COCC(=O)N(C)C[C@H]1Oc2cc(C#Cc3cccnc3)ccc2S(=O)(=O)N([C@H](C)CO)C[C@H]1C	nt	nt	nt	nt	103	nt
COc1ccc(C2CC(c3ccccc3)=NN2C(=O)COC(=O)c2cc(S(=O)(=O)N3CCOCC3)ccc2F)cc1 (centres undefined)	i	272	i	21*	102	1
C/C(CC(C)(C)C1CCCCC1)=N\NC(N)=S	i	198	i	37*	124	-15
C=CCNC(=O)c1c(Br)cnn1-c1ccc(C)cc1	i	791	i	18*	114	-10
Cc1cccc(OCc2nc(C#N)c(N3CC(C)CC(C)C3)o2)c1 (centres undefined)	i	192	i	21*	106	0
CCOc1ccc(NC(=O)c2ccc3c(c2)S(=O)(=O)N=C2CCCCCN23)cc1	nt	nt	nt	nt	78*	nt
O=C(Cc1cccs1)Nn1c(Cc2cccs2)nc2ccccc2c1=O	-6.7*	339	i	-2	96	-1
CCOC(=O)c1sc2nc(CC(C)C)c3c(c2c1N)CCC3	i	77	i	4	-12*	-12
COc1ccc(N2CC(C)(C)[C@H](CC(=O)Nc3ccccc3)C2=O)cc1	nt	nt	nt	nt	103	nt
O=C(Nc1cccc(F)c1)Nc1ccnn1C1CCN(C(=O)CCN2CCCO2)CC1	i	0	i	-11	0.6*	-8
NC(=O)CC(NC(=O)Cc1ccc(Br)cc1)c1ccc(NC2CCCC2)c([N+](=O)[O-])c1 (centres undefined)	i	442	i	nt	1.8*	3
CN(C)C(=O)N1CCc2ccc([N+](=O)[O-])cc21	nt	nt	nt	nt	106	nt
Cc1cc(C)nc(NC(=O)c2ccc(Cl)c([N+](=O)[O-])c2)n1	i	331	i	-6	108	-1
Fc1cccc(CSc2ncnc3c2ncn3C2CCCCO2)c1 (centres undefined)	nt	nt	nt	nt	97	nt
Cc1ccc(-n2cnc3c(=O)[nH]cnc32)cc1	nt	nt	nt	nt	92	nt
CCOC(=O)c1c(C)nc2sc(C(N)=O)c(N)c2c1-c1ccccc1	i	266	i	-5	105	-1
CN1CCN(c2nc(-c3ccc(Cl)c(Cl)c3)nc3ccccc23)CC1	i	594	i	20	121	7
CC1=CCC(C(=O)O)(C(=O)N/N=C/c2cccs2)C(c2ccc([N+](=O)[O-])cc2)C1 (centres undefined)	i	186	i	-6	33*	-9
CC1(C)C2CCC1(CS(=O)(=O)Nc1ccc(S(=O)(=O)N3CCCC3)cc1)C(=O)C2 (centres undefined)	i	0	i	19*	130	-9
O=C1OC2(c3ccccc31)c1cc(I)c(O)c(I)c1Oc1c2cc(I)c(O)c1I	i	i	i	nt	nt	nt
COCCCNC(=O)CCc1ccccc1	i	192	i	12	110	-10
O=C(CN1CCN(c2ccc(O)cc2)CC1)Nc1ccc(S(=O)(=O)N2CCCC2)cc1	nt	162	nt	nt	73*	nt
Cc1cc(=O)oc(C)c1C(=O)OCC(=O)c1ccc(Cl)c(Cl)c1	i	176	i	3	82*	-5
CN(C)c1nnnn1Cc1ccccc1	i	191	i	-14	105	-9
SMILES	CHT inh	T cell HTS	CHT allo act	GPR7 antag	Pemphigus Ab inh	p-CIP stab down
O=C(C1CCN(S(=O)(=O)c2cccc3cccnc23)CC1)N1CCCC1	i	383	i	nt	89*	1
COc1ccc(OC)c(NC(=O)NCCc2cccc(Cl)c2)c1	i	221	i	-3	75*	-12
Cn1c(N)c(C(=O)COC(=O)Cc2ccsc2)c(=O)n(C)c1=O	i	223	i	20*	105	-1
Cn1c(NCc2cccc(Br)c2)nc2ccccc21	i	304	i	1	nt	-4
Cc1c(/C(O)=C2\C(=O)C(=O)N(CCCN(C)C)C2c2ccco2)cnn1-c1ccccc1 (centres undefined)	nt	nt	nt	nt	105	nt
O=C(Cn1cnc2ccccc2c1=O)Nc1nc2ccccc2s1	i	185	i	-5	65*	13
CC1=C(C(=O)Nc2ccc(Cl)cc2)C(c2cccs2)n2nnnc2N1 (centres undefined)	i	518	i	20*	104	-2
COc1ccc(OC)c(S(=O)(=O)Nc2ccccc2SC)c1	i	194	i	14*	103	10
CCCc1nc2oc3c(NCc4ccccn4)ncnc3c2c2c1COC(C)(C)C2	i	169	i	-3	100	4
CCc1ccc(-c2cc(-c3n[nH]c(=S)n3CC)c3ccccc3n2)cc1	-11*	647	i	-4	nt	-5
CC(=O)Nc1cccc(OCc2ccc(S(=O)(=O)Cc3ccccc3)cc2)c1	i	854	i	2	58*	5
C[C@H]1COC(=O)[C@@H](Cc2ccc(F)cc2)CC/C=C/C[C@@H](CC(=O)N(CCO)Cc2ccccc2)C(=O)N1	nt	546	nt	nt	80*	nt
CCCOc1ccc(/C(O)=C2/C(=O)C(=O)N(c3cc(C)on3)C2c2ccc(C(=O)OC)cc2)cc1 (centres undefined)	i	338	i	-5	?	5
COc1ccc(-n2sc3ccc(F)cc3c2=O)cc1	nt	0	nt	nt	50*	nt
CCOC(=O)/C=C/S(=O)(=O)c1ccc(NC(C)=O)cc1	-5.5*	110	i	18*	97	-12
NC1=NC2OC(CO)C(O)C2O1 (centres undefined)	nt	nt	nt	nt	98	nt
Cc1ccc(S(=O)(=O)N2CCN(C(=O)CN3CCOCC3)C2C(C)C)cc1 (centres undefined)	i	540	i	-5	104	-7
C=C(C(=O)Oc1ccccc1C(C)(C)C)c1ccccc1	nt	338	nt	nt	nt	nt
CSc1nc(N(C)CCO)c2sc3nc(-c4ccco4)c4c(c3c2n1)CCC4	i	387	i	-9	102	-4
CC(NC(=O)c1cccc(S(=O)(=O)N(C)c2ccccc2)c1)c1cccnc1 (centres undefined)	nt	288	nt	nt	nt	nt
CC(=O)c1ccc(OCC(O)CN2CCC(C)CC2)cc1 (centres undefined)	i	294	i	-6	108	-22
